Experimental data published in ChEMBL document CHEMBL1817543, “New nitric oxide or hydrogen sulfide releasing aspirins” (J Med Chem, 2011).
pEC50, pIC50: −log10 of the molar value. The source made the active and inactive calls. No cut-off for these calls is given here.

Legend:
[1] = Half life in human serum at 200 uM by RP-HPLC analysis; type: ADME
Summary of the method: (§1)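 DMSO stock (10 mM) added to prewarmed human serum (male AB plasma) to a final 200 μM. Incubated at 37 ± 0.5 °C; aliquots deproteinized with acetonitrile containing 0.1% TFA. Parent, aspirin and metabolites quantified by RP-HPLC, calibration 1–200 μM. Pseudo-first-order half-life; peak aspirin expressed as % of initial carbonate. At least triplicate.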

[2] = Antiaggregatory activity in plasma rich human platelets assessed as inhibition of collagen-induced platelet aggregation preincubated for 10 mins before collagen challenge measured 10 mins after stimulus addition; type: functional
Summary of the method: (§2)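 Human PRP from citrated venous blood of drug-free healthy volunteers, centrifuged 210g for 20 min. Compound (vehicle 0.5% DMSO) preincubated 10 min, then collagen at submaximal 0.8–1.5 μg/mL. Light-transmission aggregometry with stirring at 1000 rpm, 37 °C, recorded 10 min. Reported as % inhibition versus control (at 300 μM) or IC50 by nonlinear regression. At least five experiments.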

[3] = Chemical stability of the compound in acidic medium assessed as unchanged compound after 3 hrs at pH 1 by RP-HPLC analysis; type: physicochemical; details: read-out: Stability
Summary of the method: (§3)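 A 0.5 mM DMSO solution (2 mL) was diluted to 10 mL with 0.1 M HCl (pH 1.0) or 50 mM phosphate buffer (pH 7.4). Held at 37 ± 0.5 °C and sampled over time by RP-HPLC on C18 with acetonitrile/water 0.1% TFA gradient. Percent unchanged reported at 3 h. Triplicate.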

[4] = Chemical stability of the compound in phosphate buffer assessed as unchanged compound after 3 hrs at pH 7.4 by RP-HPLC analysis; type: physicochemical; details: read-out: Stability; summary of the method: as §3
Homo sapiens = species on record: Homo sapiens; assay: Chemical stability of compound in human serum assessed as maximal amount of aspirin released; type: ADME; summary of the method: as §1
Aorta [5] = assay: Vasodilatory activity at endothelium denuded Wistar rat thoracic aorta assessed as relaxation of KCl-induced contraction preincubated for 30 mins before KCl challenge in presence of 10 uM ATP-modulated K+ channel inhibitor glibenclamide; type: functional, tissue-based
Summary of the method: (§4)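 Endothelium-denuded thoracic aorta strips from male Wistar rats (180–200 g) at 37 °C, gassed 95% O2/5% CO2, pH 7.4. Equilibrated 1.5 h, contracted with 25 mM KCl, then cumulative compound concentrations added at plateau; isometric tension recorded. EC50 ± SEM; at least five experiments. For glibenclamide runs, 10 μM added before contraction, ≥30 min before vasodilator.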

Aorta [6] = assay: Vasodilatory activity at endothelium denuded Wistar rat thoracic aorta assessed as relaxation of KCL-induced contraction preincubated for 30 mins before KCL challenge; type: functional, tissue-based; summary of the method: as §4
Platelet = assay: Antiaggregatory activity in plasma rich human platelets assessed as inhibition of collagen-induced platelet aggregation at 300 uM preincubated for 10 mins before collagen challenge measured 10 mins after stimulus addition; type: functional; summary of the method: as §2
Aorta [7] = assay: Vasodilatory activity at endothelium denuded Wistar rat thoracic aorta assessed as relaxation of phenylephrine-induced contraction preincubated for 30 mins before phenylephrine challenge in presence of 1 uM soluble guanylate cyclase inhibitor H-[1,2,4]Oxadiazolo[4,3-a]quinoxalin-1-one; type: functional, tissue-based
Summary of the method: (§5)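 Male Wistar rat (180–200 g) thoracic aorta strips at 37 °C, 95% O2/5% CO2, pH 7.4, equilibrated 1.5 h, then precontracted with 1 μM L-phenylephrine. Cumulative vasodilator concentrations added at plateau; isometric recording. EC50 ± SEM from at least five experiments. ODQ runs: 1 μM inhibitor added before contraction, preincubated ≥30 min before vasodilator.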

Aorta [8] = assay: Vasodilatory activity at endothelium denuded Wistar rat thoracic aorta assessed as relaxation of phenylephrine-induced contraction; type: functional, tissue-based; summary of the method: as §5

| Compound | half-life at 200 µM [1] [min] | pIC50 [2] | remaining at 3 h [3] [%] | remaining at 3 h [4] [%] | Activity (Homo sapiens) [%] | pEC50 (Aorta [5]) | pEC50 (Aorta [6]) | Activity (Platelet) | pEC50 (Aorta [7]) | pEC50 (Aorta [8]) |
| --- | --- | --- | --- | --- | --- | --- | --- | --- | --- | --- |
| CC(=O)Oc1ccccc1C(=O)OCOC(=O)OCC(CO[N+](=O)[O-])O[N+](=O)[O-] (configuration not stated) | < 1 | 4.03 | 98 | 85 | 25 |  |  |  |  |  |
| CC(=O)Oc1ccccc1C(=O)O [ASPIRIN] | 63 | 4.27 | 90 | 90 |  |  |  |  |  |  |
| CC(=O)Oc1ccccc1C(=O)OCOC(=O)OCCOc1ccc(-c2cc(=S)ss2)cc1 | 3 | 4.80 | 98 | 96 | 42 |  |  |  |  |  |
| CC(=O)Oc1ccccc1C(=O)OCOC(=O)Oc1ccc(-c2cc(=S)ss2)cc1 | 2.1 | 3.82 | 96 | 80 | 36 |  |  |  |  |  |
| Oc1ccc(-c2cc(=S)ss2)cc1 |  |  |  |  |  | 4.77 | 5.23 | inactive |  |  |
| O=[N+]([O-])OCCCc1ccc(O)cc1 |  |  |  |  |  |  |  |  | < 4.00 | 6.00 |
| CC(=O)Oc1ccccc1C(=O)OCOC(=O)Oc1ccc(CCCO[N+](=O)[O-])cc1 | 1.6 | 4.17 | 98 | 98 | 40 |  |  |  |  |  |
| O=[N+]([O-])OCCCO [ABRUCOMSTAT] |  |  |  |  |  |  |  | inactive | < 4.00 | 5.40 |
| O=[N+]([O-])OCC(Cc1ccc(O)cc1)O[N+](=O)[O-] (configuration not stated) |  |  |  |  |  |  |  | inactive | < 4.00 | 6.89 |
| OCCOc1ccc(-c2cc(=S)ss2)cc1 |  |  |  |  |  | 4.80 | 5.10 |  |  |  |
| CC(=O)Oc1ccccc1C(=O)OCOC(=O)OCCCO[N+](=O)[O-] | < 1 | 3.71 | 98 | 98 | 9 |  |  |  |  |  |
| CC(=O)Oc1ccccc1C(=O)OCOC(=O)Oc1ccc(CC(CO[N+](=O)[O-])O[N+](=O)[O-])cc1 (configuration not stated) | 2.2 | 3.99 | 98 | 95 | 34 |  |  |  |  |  |
